Assay results as given in ChEMBL document CHEMBL1124197, “3-[1-(2-Benzoxazolyl)hydrazino]propanenitrile derivatives: inhibitors of immune complex induced inflammation” (1988).
Activity calls are given as the source filed them. The rule behind the calls is not given here.

Species: Rattus norvegicus
Test: Inhibition of pleural reverse passive Arthus reactions (RPAR) in rat (exudate volume)
Type: functional
Method in brief: (§1)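 Fasted male rats were given BSA intravenously, then about 1 h later rabbit anti-BSA intrapleurally. Oral dosing was 30 min before the challenge. After 4 h the rats were killed and pleural exudate fluid volume and white blood cell accumulation were determined. ED50 with 95% confidence limits came from least-squares regression.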

| SMILES | ED50 [µmol/kg] |
| --- | --- |
| N#CCCN(N)c1nc2cc(C(F)(F)F)ccc2o1 | 70 |
| C[C@]12CCC(=O)C=C1CC[C@@H]1[C@@H]2[C@@H](O)C[C@@]2(C)[C@H]1CC[C@]2(O)C(=O)CO [HYDROCORTISONE] | 38 |
| N#CCCN(N)c1nc2ccccc2o1 | 238 |
| Cc1ccc2oc(N(N)CCC#N)nc2c1 | 148 |
| COc1ccc2oc(N(N)CCC#N)nc2c1 | 155 |

Test system: Rattus norvegicus
Test: Inhibition of pleural reverse passive Arthus reactions (RPAR) in rat (exudate volume); No significant inhibition at 56 umol/kg (Inactive)
Type: functional, organism-based
Method in brief: as §1

| SMILES | ED50 |
| --- | --- |
| COc1ccc2c(c1)c(CC(=O)O)c(C)n2C(=O)c1ccc(Cl)cc1 [INDOMETHACIN] | inactive |

Species: Rattus norvegicus
Test: Inhibition of pleural reverse passive Arthus reactions (exudate white blood cells (WBC))
Type: functional
Method in brief: as §1

| SMILES | ED50 [µmol/kg] |
| --- | --- |
| N#CCCN(N)c1nc2cc(C(F)(F)F)ccc2o1 | 92 |
| C[C@]12CCC(=O)C=C1CC[C@@H]1[C@@H]2[C@@H](O)C[C@@]2(C)[C@H]1CC[C@]2(O)C(=O)CO [HYDROCORTISONE] | 50 |
| N#CCCN(N)c1nc2ccccc2o1 | 243 |
| Cc1ccc2oc(N(N)CCC#N)nc2c1 | 175 |
| COc1ccc2oc(N(N)CCC#N)nc2c1 | 116 |

Test system: Rattus norvegicus
Test: Inhibition of pleural reverse passive Arthus reactions (exudate white blood cells (WBC)); No significant inhibition at 56 umol/kg (Inactive)
Type: functional, organism-based
Method in brief: as §1

| SMILES | ED50 |
| --- | --- |
| COc1ccc2c(c1)c(CC(=O)O)c(C)n2C(=O)c1ccc(Cl)cc1 [INDOMETHACIN] | inactive |

Species: Rattus norvegicus
Test: Effective dose required for 40% inhibition of rat dermal reverse passive Arthus reaction (RPAR)
Type: functional
Method in brief: (§2)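 Fasted male rats received BSA intravenously and about 1 h later a challenge of rabbit anti-BSA given intradermally. Compound was dosed orally 30 min before the challenge. Rats were killed 4 h later and dermal lesion size was measured. ED40 with 95% confidence limits came from least-squares regression.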

| SMILES | ED40 [µM/kg] |
| --- | --- |
| COCCN(N)c1nc2cc(Cl)ccc2o1 | 136 |
| CCc1ccc2oc(N(N)CCC#N)nc2c1 | 330 |
| COc1ccc2oc(N(CCC#N)NC=O)nc2c1 | 200 |
| N#CCCSc1nc2ccccc2o1 | 1268 |
| CCCN(N)c1nc2ccccc2o1 | 400 |
| COCCN(N)c1nc2cc(OC)ccc2o1 | 43 |
| C[S+]([O-])c1ccc2oc(N(N)CCC#N)nc2c1 (stereo not given) | 607 |
| N#CCCN(NC=O)c1nc2cc(C(F)(F)F)ccc2o1 | 87 |
| CCNN(CCC#N)c1nc2ccccc2o1 | 196 |
| NC(=O)CCN(N)c1nc2ccccc2o1 | 1009 |
| Cc1cc(Cl)cc2nc(N(N)CCC#N)oc12 | 191 |
| COc1cc2nc(N(N)CCC#N)oc2cc1OC | 650 |
| COCCN(N)c1nc2cc(C)ccc2o1 | 127 |
| CC(CC#N)N(N)c1nc2ccccc2o1 (stereo not given) | 245 |
| COC(=O)NN(CCC#N)c1nc2ccccc2o1 | 695 |
| Cc1ccc2oc(N(CCC#N)NC=O)nc2c1 | 168 |
| N#CCCN(N)c1nc2cc(C(F)(F)F)ccc2o1 | 26 |
| C#CCCN(N)c1nc2ccccc2o1 | 348 |
| COCCN(N)c1nc2cc(C(F)(F)F)ccc2o1 | 47 |
| CSc1cc(C(C)(C)C)cc2nc(N(N)CCC#N)oc12 | 801 |
| [2H]C([2H])(C#N)CN(N)c1nc2ccccc2o1 | 255 |

| SMILES | ED40 [µM/kg] |
| --- | --- |
| C[C@]12CCC(=O)C=C1CC[C@@H]1[C@@H]2[C@@H](O)C[C@@]2(C)[C@H]1CC[C@]2(O)C(=O)CO [HYDROCORTISONE] | 33 |
| Cc1cccc2nc(N(N)CCC#N)oc12 | 250 |
| N#CCCN(N)c1nc(-c2ccccc2)c(-c2ccccc2)o1 | 332 |
| N#CCCN(N)c1ncco1 | 360 |
| N#CCCN(N)c1nccs1 | 390 |
| N#CCCN(N)c1nc2cc(F)ccc2o1 | 141 |
| COCCN(N)c1nc2ccccc2o1 | 300 |
| N#CCCN(NC=O)c1nc2ccccc2o1 | 142 |
| N#CCCN(N)c1nc2cccc(Cl)c2o1 | 275 |
| CS(=O)(=O)c1ccc2oc(N(N)CCC#N)nc2c1 | 407 |
| N#CCCN(N)c1nc2ccccc2o1 | 84 |
| N#CCCN(N)c1nc2cc(C#N)ccc2o1 | 66 |
| CCN(CC)CCN(N)c1nc2ccccc2o1 | 611 |
| C=NN(CCC#N)c1nc2ccccc2o1 | 845 |
| NN(CCN1CCOCC1)c1nc2ccccc2o1 | 825 |
| N#CCCN(N)c1nc(-c2ccccc2)co1 | 119 |
| NN(CCc1ccccc1)c1nc2ccccc2o1 | 962 |
| CSCCN(N)c1nc2ccccc2o1 | 913 |
| N#CCCN(N)C1=Nc2ccccc2C1 | 265 |
| COc1ccc2nc(N(N)CCC#N)oc2c1 | 388 |
| NN(CCOc1ccccc1)c1nc2ccccc2o1 | 457 |

| SMILES | ED40 [µM/kg] |
| --- | --- |
| CCOCCN(N)c1nc2cc(OC)ccc2o1 | 149 |
| Cc1cccc2oc(N(N)CCC#N)nc12 | 356 |
| Cn1c(N(N)CCC#N)nc2ccccc21 | 349 |
| NN(CCO)c1nc2ccccc2o1 | 1247 |
| Cc1ccc2nc(N(N)CCC#N)oc2c1 | 216 |
| Cc1cc(C)c2oc(N(N)CCC#N)nc2c1C | 115 |
| Cc1cc2oc(N(N)CCC#N)nc2c(C)c1C | 139 |
| CCN(N)c1nc2ccccc2o1 | 254 |
| CS(=O)(=O)CCN(N)c1nc2ccccc2o1 | 278 |
| CSc1ccc2oc(N(N)CCC#N)nc2c1 | 399 |
| NN(CCOc1ccc(F)cc1)c1nc2ccccc2o1 | 800 |
| N#CCCN(N)c1ccc(-c2ccccc2)nn1 | 672 |
| N#CCCNc1nc2ccccc2o1 | 1302 |
| N#CCCN(N)c1cnccn1 | 760 |
| N#CCCN(N)c1nc2cc(Cl)ccc2o1 | 177 |
| N#CCCN(N)C1Cc2ccccc2C1 | 565 |
| N#CCCN(N)c1nc2ccccc2s1 | 128 |
| Cc1coc(N(N)CCC#N)n1 | 705 |
| N#CCCN(N)c1nc2cc3ccccc3cc2o1 | 306 |
| N#CCCN(N)c1ncc(-c2ccccc2)cn1 | 121 |
| CC(C#N)CN(N)c1nc2ccccc2o1 (stereo not given) | 210 |

| SMILES | ED40 [µM/kg] |
| --- | --- |
| N#CCCN(N)C1=NS(=O)(=O)c2ccccc21 | 643 |
| CC(C)(C)c1ccc2oc(N(N)CCC#N)nc2c1 | 345 |
| Cc1ccc2oc(N(N)CCC#N)nc2c1 | 83 |
| Cc1cc(C)c2oc(N(N)CCC#N)nc2c1 | 161 |
| COC(=O)CCN(N)c1nc2ccccc2o1 | 1208 |
| Cc1cc2nc(N(N)CCC#N)oc2cc1C | 413 |
| NN(CCCO)c1nc2ccccc2o1 | 576 |
| CC(=O)NN(CCC#N)c1nc2ccccc2o1 | 402 |
| COCCN(N)c1nc2cc(C#N)ccc2o1 | 181 |
| Cc1cc2oc(N(N)CCC#N)nc2cc1Cl | 36 |
| C/C=N\N(CCC#N)c1nc2ccccc2o1 | 625 |
| Cc1cc(N(N)CCC#N)c2ccccc2n1 | 177 |
| COc1ccc2oc(N(N)CCC#N)nc2c1 | 59 |
| NN(CCc1ccccn1)c1nc2ccccc2o1 | 258 |
| CNN(CCC#N)c1nc2ccccc2o1 | 250 |
| N#CCCN(N)c1nc2c(ccc3ccccc32)o1 | 346 |
| NN(CC[S+]([O-])c1ccccc1)c1nc2ccccc2o1 (stereo not given) | 719 |
| Cc1nc(N(N)CCC#N)oc1C | 519 |

Test system: Rattus norvegicus
Test: In vivo inhibition of rat dermal passive revers arthus reaction following p.o. administration; Inactive.
Type: functional, organism-based

| SMILES | ED40 |
| --- | --- |
| N#CCC(=O)N(N)c1nc2ccccc2o1 | inactive |
| N#CCCN(N)c1nc2cc(OCc3ccccc3)ccc2o1 | inactive |
| CCOC(=O)c1ccc2oc(N(N)CCC#N)nc2c1 | inactive |
| NN(CCC(=O)O)c1nc2ccccc2o1 | inactive |
| NN(CCS(=O)(=O)c1ccccc1)c1nc2ccccc2o1 | inactive |
| COC(=O)N(CCC#N)c1nc2ccccc2o1 | inactive |
| CN(C)S(=O)(=O)n1c(N(N)CCC#N)nc2ccccc21 | inactive |
| N#CCCN(NC(=O)NC1CCCCC1)c1nc2ccccc2o1 | inactive |
| N#CCCN(N)c1nc2cc(Oc3ccccc3)ccc2o1 | inactive |
| CC(C)S(=O)(=O)n1c(N(N)CCC#N)nc2ccccc21 | inactive |
| N#CCCN(N)c1nc2cc(-c3ccccc3)ccc2o1 | inactive |
| N#CCCC(N)c1nc2ccccc2o1 (stereo not given) | inactive |
| CC(=O)N(CCC#N)c1nc2ccccc2o1 | inactive |
| CNC(=O)NN(CCC#N)c1nc2ccccc2o1 | inactive |
| NN(CCSc1ccccc1)c1nc2ccccc2o1 | inactive |
| N#CCCN(N)c1nc2cc(C(=O)c3ccccc3)ccc2o1 | inactive |
| C/N=C(\S)NN(CCC#N)c1nc2ccccc2o1 | inactive |
| CS(=O)(=O)NN(CCC#N)c1nc2ccccc2o1 | inactive |
| N#CCCN(NC(N)=O)c1nc2ccccc2o1 | inactive |
| N#CCCN(C=O)c1nc2ccccc2o1 | inactive |

Test system: Rattus norvegicus
Test: Effective dose of compound for 40% inhibition of rat dermal reverse passive Arthus reaction (RPAR) on peroral administration; No significant inhibition at 56 umol/kg (Inactive)
Type: functional, organism-based
Method in brief: as §2

| SMILES | ED40 |
| --- | --- |
| COc1ccc2c(c1)c(CC(=O)O)c(C)n2C(=O)c1ccc(Cl)cc1 [INDOMETHACIN] | inactive |

Species: Rattus norvegicus
Test: Effect in rat pleural Carrageenan test (exudate volume)
Type: functional

| SMILES | ED50 [µmol/kg] |
| --- | --- |
| C[C@]12CCC(=O)C=C1CC[C@@H]1[C@@H]2[C@@H](O)C[C@@]2(C)[C@H]1CC[C@]2(O)C(=O)CO [HYDROCORTISONE] | 12 |
| N#CCCN(N)c1nc2ccccc2o1 | 105 |
| COc1ccc2c(c1)c(CC(=O)O)c(C)n2C(=O)c1ccc(Cl)cc1 [INDOMETHACIN] | 1.1 |

Species: Rattus norvegicus
Test: Effect in rat pleural Carrageenan test (exudate white blood cells (WBC))
Type: functional

| SMILES | ED50 [µmol/kg] |
| --- | --- |
| C[C@]12CCC(=O)C=C1CC[C@@H]1[C@@H]2[C@@H](O)C[C@@]2(C)[C@H]1CC[C@]2(O)C(=O)CO [HYDROCORTISONE] | 9 |
| N#CCCN(N)c1nc2ccccc2o1 | 171 |

Test system: Rattus norvegicus
Test: Effect in rat pleural Carrageenan test (exudate white blood cells (WBC)); No significant effect at 28 umol/kg (Not active)
Type: functional, organism-based

| SMILES | ED50 |
| --- | --- |
| COc1ccc2c(c1)c(CC(=O)O)c(C)n2C(=O)c1ccc(Cl)cc1 [INDOMETHACIN] | inactive |
